Folding enthalpy and Tm data for 32 sequences are collected here from the array DNA melting data of Ke et al. (doi:10.1101/2024.01.08.574731).

The nature of series [1]: folding enthalpy; higher = less favourable; fluorescence melt of hairpins on a sequencing array, two-state fit. The note with it: sodium 0.088 M. Summed up: (§1)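 With Cy3 and quencher oligos annealed, library hairpins on a sequenced MiSeq flow cell were imaged for Cy3 fluorescence in 50 mM Na-HEPES pH 8.0, 25 mM NaCl, in 2.5 °C steps up to 60 °C. Melting temperature and folding enthalpy were derived from bootstrapped two-state fits of signals normalised to pre-quench Cy3 and to control constructs. Four replicates were combined by inverse variance, with fitted temperatures raised by 9.35 °C to match UV melts.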

Series [2] is described as follows: melting temperature; fluorescence melt of hairpins on a sequencing array, two-state fit, raised by 9.35 °C to match UV melts. The note with it: sodium 0.088 M. The procedure, abridged:
as §1

Consider GCGGAACGCCGC ((((....)))), for which, in series [1], the folding enthalpy was -9.84 kcal/mol. In series [2], the Tm was found to be 58.4 °C.

As for GCGGAAGACCGC ((((....)))), the folding enthalpy in series [1] was -18.5 kcal/mol. In series [2], the Tm came out at 52.8 °C.

For GCGGAAGCCGC ((((...)))), the folding enthalpy in series [1] is -15.7 kcal/mol. In addition, the Tm in series [2] came out at 55.8 °C.

For the sequence GCGGAAGTCCGC ((((....)))), the folding enthalpy in series [1] is -20.9 kcal/mol. Moreover, in series [2], the Tm came to 56 °C.

For the sequence GCGGAATACCGC ((((....)))), in series [1], the folding enthalpy was -21.9 kcal/mol. Moreover, the Tm in series [2] amounted to 54.2 °C.

GCGGACGAAAGTCACGC ((((((....))).))): the folding enthalpy in series [1] is -20.9 kcal/mol. The Tm in series [2] was determined as 64.8 °C.

As to GCGGACGAAAGTCCACGC ((((((....)))..))), in series [1], the folding enthalpy was -15.2 kcal/mol. Also, the Tm in series [2] is 58.9 °C.

In the case of GCGGACGACCGC ((((....)))), the folding enthalpy in series [1] is -24.6 kcal/mol. Moreover, the Tm in series [2] was 53.8 °C.

As to GCGGACGGCCGC ((((....)))), the folding enthalpy in series [1] is -37.6 kcal/mol. Also, the Tm in series [2] was found to be 59.4 °C.

Regarding GCGGACTCCGC ((((...)))), the folding enthalpy in series [1] is -20.5 kcal/mol. The Tm in series [2] turned out to be 52 °C.

As to GCGGAGATCCGC ((((....)))), the folding enthalpy in series [1] was -26.2 kcal/mol. For the same sequence, in series [2], the Tm was 54.2 °C.

GCGGAGCACCGC ((((....)))): in series [1], the folding enthalpy was -11.2 kcal/mol. Moreover, in series [2], the Tm was determined as 61.6 °C.

In the case of GCGGAGCCGAAAGGCCGC (((..(((....)))))), the folding enthalpy in series [1] was -18.8 kcal/mol. For the same sequence, in series [2], the Tm was determined as 61.1 °C.

Consider GCGGAGCGAAAGCACAGC ((.(.((....)).).)), for which the folding enthalpy in series [1] was -17.4 kcal/mol. In addition, the Tm in series [2] is 58 °C.

With GCGGAGCGAAAGCCCCGC ((((.((....)).)))), the folding enthalpy in series [1] is -35.3 kcal/mol. Moreover, the Tm in series [2] came to 68.7 °C.

Take GCGGAGCGAAAGCCGCGC (((..((....))..))): the folding enthalpy in series [1] was -21.1 kcal/mol. Besides, the Tm in series [2] turned out to be 66.1 °C.

For the sequence GCGGAGCGAAAGCCTCGC (((..((....))..))), the folding enthalpy in series [1] was -13.8 kcal/mol. The Tm in series [2] stood at 50.5 °C.

For GCGGAGCGAAAGCGCTGC ((.(.((....)).).)), the folding enthalpy in series [1] is -15.2 kcal/mol. For the same sequence, the Tm in series [2] stood at 57.1 °C.

Take GCGGAGCGAAAGCGTCGC (((..((....))..))): in series [1], the folding enthalpy is -26.6 kcal/mol. For the same sequence, the Tm in series [2] worked out at 67 °C.

On to GCGGAGCGAAAGCTCGC (((.(((....)))))), for which the folding enthalpy in series [1] is -17.6 kcal/mol. The Tm in series [2] came out at 67.4 °C.

Turning to GCGGAGCGAAAGCTGAGC ((..(((....)))..)), in series [1], the folding enthalpy is -14.6 kcal/mol. Also, the Tm in series [2] is 56.5 °C.

Regarding GCGGAGCGAAAGCTGGGC ((..(((....)))..)), the folding enthalpy in series [1] is -7.98 kcal/mol. The Tm in series [2] turned out to be 43.2 °C.

In the case of GCGGAGGCGAAAGCCCGC (((..(((....)))))), the folding enthalpy in series [1] was -21.7 kcal/mol. Besides, the Tm in series [2] worked out at 66.6 °C.

As to GCGGAGGGAAACCCCCGC ((((.((....)).)))), the folding enthalpy in series [1] was -38.9 kcal/mol. Moreover, the Tm in series [2] was found to be 57.6 °C.

On to GCGGAGGGCCGC ((((....)))), for which the folding enthalpy in series [1] was -15.4 kcal/mol. The Tm in series [2] was 53.9 °C.

In the case of GCGGAGGTCCGC ((((....)))), the folding enthalpy in series [1] was -24.4 kcal/mol. Further, in series [2], the Tm is 56.4 °C.

GCGGAGTCCCGC ((((....)))): the folding enthalpy in series [1] is -21.1 kcal/mol. For the same sequence, in series [2], the Tm came out at 55.7 °C.

Regarding GCGGAGTTCCGC ((((....)))), in series [1], the folding enthalpy is -23.4 kcal/mol. In addition, the Tm in series [2] is 59.6 °C.

As to GCGGATAACCGC ((((....)))), the folding enthalpy in series [1] is -19.6 kcal/mol. The Tm in series [2] is 53 °C.

In the case of GCGGATAGCCGC ((((....)))), in series [1], the folding enthalpy is -26.6 kcal/mol. For the same sequence, the Tm in series [2] came to 54.9 °C.

In the case of GCGGATCCCCGC ((((....)))), the folding enthalpy in series [1] was -23.3 kcal/mol. For the same sequence, the Tm in series [2] is 56.4 °C.

Take GCGGATCCCGC ((((...)))): in series [1], the folding enthalpy was -23.4 kcal/mol. The Tm in series [2] worked out at 53.6 °C.
